pIC50: −log10 of the molar value. Activity calls are given as the source filed them. No cut-off for these calls is given here.
Experiments:
Rat1 [1] = assay: Cytotoxicity against rat immortalized Rat1 cells after 48 hrs by MTT assay; type: cell-based; settings: for pIC50: Rattus norvegicus, Rat1, 48 h; for Activity: rat, rat1, 48 h
Rat1 [2] = assay: Antioxidant activity in rat immortalized Rat1 cells assessed as inhibition of hydrogen peroxide-induced reactive oxygen species production by measuring conversion of 2',7'-dichlorofluorescin diacetate into 2',7'-dichlorofluorescein at 30 uM treated 48 hrs before H2O2 challenge measured after 15 mins by fluorescence assay; type: functional, cell-based
Procedure, shortened: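 Immortalized rat fibroblasts pre-treated 48 h with compound (30 μM), then exposed to 100 μM H2O2 for 15 min; intracellular ROS read as DCF fluorescence from DCFH-DA oxidation. Basal (no H2O2) levels also measured. Values expressed as % of fluorescence in untreated control cells (set at 100).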

Rat1 [3] = assay: Cytotoxicity against rat immortalized Rat1 cells assessed as reduction of cell viability at 30 uM after 48 hrs by MTT assay; type: cell-based; settings: rat1, 48 h
Procedure, shortened: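 Exponentially growing rat fibroblasts given compound at 30 μM; viability assessed by MTT test after 48 h.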

Structure (SMILES)	pIC50 (Rat1 [1])	Activity (Rat1 [1])	inhibition (Rat1 [2])	Activity (Rat1 [3])
COc1cc(C2Oc3cc(-c4oc5cc(O)cc(O)c5c(=O)c4O)ccc3OC2CO)ccc1O (mixture of isomers) [DEHYDROSILYLBIN]	3.81	Dose-dependent effect	Active	Non-toxic
COc1cc(C2Oc3cc([C@H]4Oc5cc(O)cc(O)c5C(=O)[C@@H]4O)ccc3OC2CO)ccc1O (mixture of isomers) [SILIBININ]	3.79	Dose-dependent effect	Active	Non-toxic
